Test results from ChEMBL document CHEMBL4219166, “Evaluation of analogues of furan-amidines as inhibitors of NQO2” (Bioorg Med Chem Lett, 2018).
The source made the active and inactive calls. The rule behind the calls is not given here.

Assays:
[1] = molecular target: T1, Ribosyldihydronicotinamide dehydrogenase [quinone] (Homo sapiens) (UniProt P16083); assay: Inhibition of recombinant human NQO2 assessed as change in rate of decolouration of DCPIP at 10 uM measured over 1 min by spectrophotometric method
T1 sequence (whole entry): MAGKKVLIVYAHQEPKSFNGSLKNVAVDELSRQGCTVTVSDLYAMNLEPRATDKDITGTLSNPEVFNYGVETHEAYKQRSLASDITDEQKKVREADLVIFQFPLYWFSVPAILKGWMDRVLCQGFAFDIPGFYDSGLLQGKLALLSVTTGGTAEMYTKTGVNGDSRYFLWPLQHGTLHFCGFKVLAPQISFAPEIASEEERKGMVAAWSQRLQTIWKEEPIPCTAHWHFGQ
Summary of the method: (§1)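 The NQO2 enzymatic activity was followed spectrophotometrically as the decolouration of the blue redox dye 2,6-dichlorophenolindophenol (DCPIP) at pH 7.4.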

Plasmodium falciparum = assay: Antimalarial activity against Plasmodium falciparum 3D7 asexual cultures grown under 5% haematocrit assessed as decrease in parasite DNA level by flow cytometry; type: functional, organism-based
[2] = molecular target: T2, Ribosyldihydronicotinamide dehydrogenase [quinone] (Homo sapiens, UniProt P16083); assay: Inhibition of recombinant human NQO2 assessed as change in rate of decolouration of DCPIP measured over 1 min by spectrophotometric method; summary of the method: as §1
T2 sequence (P16083 whole entry): T1 sequence (whole entry)

Row | Compound | inhibition [1] | IC50 (Plasmodium falciparum) | IC50 [2]
1 | CC(=O)Nc1ccc(-c2ccc(-c3ccccc3)o2)cc1 | inactive | – | –
2 | CC(=N)Nc1ccc(-c2ccc(-c3ccccc3)s2)cc1 | inactive | 970 nM | –
3 | N=C(N)c1ccc(-c2nc(-c3ccccc3)c[nH]2)cc1 | – | 5300 nM | 1110 nM
4 | Cn1cc(-c2ccccc2)nc1-c1ccc(C(=N)N)cc1 | inactive | – | –
5 | N=C(N)c1ccc(-c2ccc(-c3ccccc3)o2)cc1 | – | 1500 nM | –
6 | Cc1oc(-c2ccc(C(=N)N)cc2)cc1-c1ccccc1 | inactive | – | –
7 | CC(=N)Nc1ccc(-c2ccc(-c3ccccc3)o2)cc1 | inactive | 770 nM | –
8 | CC(=O)Nc1cccc(-c2ccc(-c3ccccc3)s2)c1 | – | – | 2000 nM
9 | N=C(N)c1ccc(-c2ccc(-c3ccc(C(=N)N)cc3)o2)cc1 [FURAMIDINE] | – | 0.5 nM | –
10 | CC(=O)Nc1cccc(-c2ccc(-c3ccccc3)o2)c1 | – | – | 1140 nM
11 | COC(=N)c1ccc(-c2ccc(-c3ccccc3)o2)cc1 | inactive | – | –
12 | N=C(NO)c1ccc(-c2ccc(-c3ccccc3)o2)cc1 | inactive | – | –
13 | N=C(N)c1ccc(-c2ccc(-c3ccccc3)s2)cc1 | – | 18900 nM | 773 nM
